Screens: PubChem BioAssay, Broad Institute
EWS-Fli block: EWS/Fli transcriptional activity inhibition; A673 NR0B1-luciferase reporter, viability-normalised; inhibition, % at 12.6 µM; hit rate 0.67% among 350,000;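 active means mean inhibition of at least 50% after viability correction, with every replicate also passing that limit; inconclusive means mean reaches 50% but only one of two replicates passes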;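 further: firefly luciferase signal divided by Alamar Blue viability fluorescence both relative to DMSO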
INS-1E GSIS act: GLuc luminescence reporter in INS-1E cells, primary screen for activators of glucose-dependent secretion of insulin; hit rate 0.61% among 370,000; AID 743287; activation, % at 16.6 µM; INS-1E GLuc reporter insulin secretion, 2-3 h;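 active means lowest replicate activation of at least 40%, so every replicate reaches that level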;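 further: 0% = median of neutral control wells and 100% = median of IBMX positive control wells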
MLL AF4-AF9 inh: blocks AF4 peptide binding to human AF9; AlphaScreen, biotin-AF4 peptide binding to FLAG-AF9; inhibition, % at 10 µM; hit rate 0.47% among 350,000; AID 651704;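 active means every replicate reaching a set inhibition limit, whatever the replicate mean, cut at about 25% in these data; inconclusive means mean inhibition reaches that limit but some replicates miss it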;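 further: 0% = plate neutral control median and 100% = total signal loss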
Target sequence (P42568 whole entry, looked up): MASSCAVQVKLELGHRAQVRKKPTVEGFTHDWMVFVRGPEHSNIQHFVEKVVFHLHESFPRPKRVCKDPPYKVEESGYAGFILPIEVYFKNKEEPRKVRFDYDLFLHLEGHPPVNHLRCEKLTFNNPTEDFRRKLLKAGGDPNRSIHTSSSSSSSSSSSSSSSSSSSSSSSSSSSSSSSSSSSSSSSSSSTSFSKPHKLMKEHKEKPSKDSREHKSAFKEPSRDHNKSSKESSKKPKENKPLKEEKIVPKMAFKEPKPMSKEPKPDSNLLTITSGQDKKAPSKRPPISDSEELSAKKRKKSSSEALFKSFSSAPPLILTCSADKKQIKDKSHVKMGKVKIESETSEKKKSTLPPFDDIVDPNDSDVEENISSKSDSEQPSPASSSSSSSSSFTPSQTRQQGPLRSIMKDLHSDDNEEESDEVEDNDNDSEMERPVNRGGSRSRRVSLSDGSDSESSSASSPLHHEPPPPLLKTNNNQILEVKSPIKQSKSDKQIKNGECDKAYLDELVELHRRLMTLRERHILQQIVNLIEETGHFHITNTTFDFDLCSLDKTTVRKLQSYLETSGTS
PAX8 inh HTS: PAX8 transcriptional activity inhibition | RMG-I TPO-luciferase reporter, SteadyGlo, 24 h | inhibition, % at 12.6 µM | hit rate 1.2% among 360,000;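 active means mean replicate inhibition at least 60% with every replicate also reaching 60%; inconclusive means only one of the two criteria is met; inactive means mean below 60% and not all replicates reaching 60%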;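 further: luciferase light reporting Pax8 driven TPO promoter activity; plate controls were median of neutral control wells for no effect and mitoxantrone controls for full effect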
PGC1a acetyl inh: PGC1a acetylation modulation, inhibitor mode; U2OS PGC1a acetylation, AlphaScreen anti-acetyl-lysine; with virally co-expressed GCN5 acetyltransferase; inhibition, % at 15.6 µM; hit rate 0.17% among 350,000;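 active means every replicate shows inhibition of at least 40%; inconclusive means mean inhibition at least 40% but some replicate below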;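 further: 0% = neutral control wells and 100% = positive control wells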
Xi reactivation: activators of X-chromosome reactivation in mouse fibroblasts. activation, % at 7.58 µM. XiGFP mouse fibroblasts, % GFP-positive cells imaging, 3 d; cells co-treated with 5-aza-dC sensitizer; scaled so ellipticine positive control = 100%. hit rate 0.055% among 360,000. AID 743238;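 active means mean normalized replicate activation at least 10% and every replicate at or above 10%; inconclusive means only one of the two criteria met; inactive means mean below 10% and not all replicates reach 10%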;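 further: 0% = median of on-plate neutral control wells and 100% = ellipticine 6 µM median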
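material = 68-5-11 XiGFP fibroblast line | medium = DMEM plus 5-aza-dC sensitizer | schedule = 3 days compound exposure | benchmarks = positive control ellipticine, 6 µM final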
The depositor's hits bear a star; ? = inconclusive; . = not tested or not shown. An excerpt weighted towards active compounds, which were near 2.1% of everything screened.

SMILES | EWS-Fli block | INS-1E GSIS act | MLL AF4-AF9 inh | PAX8 inh HTS | PGC1a acetyl inh | Xi reactivation
COc1cc(C(=O)NC2CCN(C)CC2)ccc1Nc1ncc2c(n1)N(Cc1ccccc1)CCC(=O)N2C | 55* | 11 | 14 | -296 | . | 0
NC(=O)CSc1nc(-c2ccccc2)c(-c2ccccc2)o1 | . | 73* | . | . | -7 | .
COC1=CC(=O)C=C(OC)C1=O | 63* | 79 | -8 | 78* | -107 | 1
C[C@@H]1CN([C@H](C)CO)S(=O)(=O)c2ccc(-c3cncnc3)cc2O[C@@H]1CN(C)C(=O)c1ccc2c(c1)OCO2 | -5 | 11 | 1 | . | -12 | 0
CCc1ccc(S(=O)(=O)/N=C2\C=C(Nc3ccc(O)cc3)C(=O)c3ccccc32)cc1 | . | . | . | . | 63* | .
C[C@@H]1CN([C@H](C)CO)C(=O)Cc2cc(NS(=O)(=O)c3ccc(Cl)cc3)ccc2O[C@@H]1CN(C)Cc1ccc(Oc2ccccc2)cc1 | 9 | 9 | 1 | 5 | -5 | -1
CCOC(=O)C1=C(O)/C(=C/c2ccc(OCC(=O)O)c(OC)c2)SC1=Nc1ccc(OCC)cc1 | 20 | -1 | 0 | 11 | . | 0
CN(C)C(=O)c1cccc(-c2ccccc2[C@@H]2[C@@H](C#N)N(C(=O)C3CC3)[C@H]2CO)c1 | 2 | 2 | 5 | 112* | 2 | 0
Cc1cccc(-n2cc(-c3ccccc3)c3c(N4CCOCC4)ncnc32)c1 | -10 | -14 | 7 | 68* | 8 | 0
CNC[C@H]1Oc2ccc(NC(C)=O)cc2CC(=O)N(C)C[C@@H]1C | . | 11 | . | . | . | 0
Cc1ccc2c(c1C)-c1c(ccc(C)c1C)C(=O)C2=O | 59* | -8 | 15 | 93* | 37 | 3
Cc1ccccc1S(=O)(=O)N1[C@H](CO)[C@@H](c2ccc(C#CC3CC3)cc2)[C@@H]1C#N | 13 | 10 | 1 | 64* | -4 | 0
Cc1ccc(-c2csc3ncnc(SCC(N)=O)c23)cc1 | 1 | 45* | 0 | -10 | . | 1
COc1ccc(-c2nnc(-c3cccs3)o2)cc1OC | . | 73* | . | . | -5 | .
O=C(/C=C/c1ccc(Br)cc1)c1ccc(NC(=O)c2ccco2)cc1 | . | 114* | . | -25 | . | 0
CNC(=O)COC(=O)c1ccccc1C(=O)c1ccc(Cl)c([N+](=O)[O-])c1 | 3 | 6 | -6 | 31 | -47 | 1
COC(=O)[C@H](Cc1ccccc1)N1CC2=C[C@@H](C3CC3)n3c(=O)n(C)c(=O)n3[C@H]2[C@@H]1[C@@H](O)Cc1ccccc1 | 0 | . | -4 | 16 | 5 | .
CCOc1ccc(Nc2nc(N)nc(CSC(=S)N3CCN(c4ccccc4)CC3)n2)cc1 | 8 | 6 | 35* | 1 | 2 | 0
CCOC(=O)CS(=O)(=O)c1nc(-c2ccccc2)cc(C(F)(F)F)n1 | . | . | . | . | 58* | .
COCC(=O)Nc1ccc2c(c1)C(=O)N(C)C[C@@H](OC)[C@@H](C)CN(Cc1cc(F)ccc1F)[C@H](C)CO2 | 2 | -17 | -2 | 30 | 3 | 0
CO[C@H]1CN(C)C(=O)c2ccc(NC(C)=O)cc2OC[C@H](C)N(Cc2ccncc2)C[C@H]1C | -3 | 2 | -1 | . | -2 | 0
CCN1/C(=c2/s/c(=C3/C(=O)N(c4ccccc4)N=C3C)n(CC)c2=O)C=Cc2ccccc21 | -2 | 3 | 4 | 7 | -3 | 0
